Experimental data taken from ChEMBL document CHEMBL4118065, “Design, synthesis and antimycobacterial activity of novel imidazo[1,2-a]pyridine-3-carboxamide derivatives” (Eur J Med Chem, 2017).
Values after ≈ are worked out from the molar mass of the structure shown.

Key:
[1] = test system: Mycobacterium tuberculosis; experiment: Antimycobacterial activity against Mycobacterium tuberculosis H37Rv ATCC 27294 after 7 days by microplate Alamar blue assay; assay type: functional; conditions: H37Rv ATCC 27294, 168 h
Outline: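 MABA against replicating M. tuberculosis. Cells grown to late log phase (70–100 Klett units) in 7H9 broth with 0.2% glycerol, 0.05% Tween 80 and 10% ADC. They were washed in PBS, filtered (8 µm) and frozen. Twofold compound dilutions received 2×10^5 CFU per well at 37 °C. Tween 80 and Alamar blue were added on day 7, then 16–24 h more. Fluorescence read at 530/590 nm. MIC = lowest concentration giving ≥90% fluorescence reduction versus bacterium-only controls.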

[2] = Selectivity index, ratio of CC50 for African green monkey Vero cells to MIC=>90 for Mycobacterium tuberculosis H37Rv ATCC 27294; assay type: toxicity; conditions: read-out: Selectivity Index
Outline: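 Vero cells in MEM with Earle's salts and 10% FBS, 37 °C, 5% CO₂. Seeded at 1×10⁴ cells/well and recovered 24 h. Exposed to compound at 1000 to 4 μg/mL for 72 h. Viability by MTT. CC50 by Bliss analysis. SI is CC50 divided by MABA MIC against H37Rv ATCC 27294.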

[3] = Cytotoxicity against African green monkey Vero cells assessed as decrease in cell viability after 72 hrs by MTT assay; assay type: cell-based; conditions: chlorocebus sabaeus
Outline: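 Vero cells grown in MEM with Earle's salts plus 10% FBS, 37 °C, 5% CO2; seeded at 1 × 10⁴ cells per well, allowed 24 h recovery, then medium replaced with assay medium with or without compound (1000 to 4 μg/mL). After 72 h exposure, viability read by MTT; CC50 calculated by Bliss analysis.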

| SMILES | MIC90 [1] | selectivity ratio [2] | CC50 at 72 h [3] |
| --- | --- | --- | --- |
| Cc1ccc2nc(C)c(C(=O)N3CCN(c4ccc(Cl)cc4)CC3)n2c1 | 43.5 µM (≈ 16 µg/mL) |  |  |
| Cc1ccc2nc(C)c(C(=O)NCCOCc3ccc(Br)cc3)n2c1 | 0.62 µM (≈ 0.249 µg/mL) |  |  |
| Cc1ccc2nc(C)c(C(=O)N3CCN(c4ccc([N+](=O)[O-])cc4)CC3)n2c1 | 84.4 µM (≈ 32 µg/mL) |  |  |
| Cc1ccc2nc(C)c(C(=O)N3CCN(c4ccccn4)CC3)n2c1 | > 95 µM |  |  |
| Cc1ccc2nc(C)c(C(=O)N3CCC(c4ccc(F)cc4)CC3)n2c1 | 90.3 µM (≈ 31.7 µg/mL) |  |  |
| Cc1ccc2nc(C)c(C(=O)N3CCN(c4ccc(F)cc4)CC3)n2c1 | 90.3 µM (≈ 31.8 µg/mL) |  |  |
| Cc1ccc2nc(C)c(C(=O)N3CCN(c4ccc(Br)cc4)CC3)n2c1 | > 77 µM |  |  |
| Cc1ccc2nc(C)c(C(=O)NCCNCc3ccc(Br)cc3)n2c1 | 9.97 µM (≈ 4 µg/mL) |  |  |
| Cc1ccc(N2CCN(C(=O)c3c(C)nc4ccc(C)cn34)CC2)cc1 | 46 µM (≈ 16 µg/mL) |  |  |
| Cc1ccc2nc(C)c(C(=O)NCCNc3ccccc3F)n2c1 | 0.76 µM (≈ 0.248 µg/mL) |  |  |
| Cc1ccc2nc(C)c(C(=O)NCCNc3ccc(C(C)(C)C)cc3)n2c1 | 0.041 µM (≈ 0.0149 µg/mL) | 1400 | 57.6 µM |
| Cc1ccc2nc(C)c(C(=O)NCCNc3ccccc3)n2c1 | 0.81 µM (≈ 0.25 µg/mL) |  |  |
| Cc1ccc2nc(C)c(C(=O)NCCOCc3ccccc3)n2c1 | 1.93 µM (≈ 0.624 µg/mL) |  |  |
| Cc1ccn2c(C(=O)NCCCNc3ccc([N+](=O)[O-])cc3)c(C)nc2c1 | > 87 µM |  |  |
| COc1ccc(NCCNC(=O)c2c(C)nc3ccc(C)cn23)cc1 | 0.044 µM (≈ 0.0149 µg/mL) | 4400 | 193 µM |
| Cc1ccn2c(C(=O)NCCCNc3ccccc3)c(C)nc2c1 | 12.4 µM (≈ 4.01 µg/mL) |  |  |
| Cc1ccc2nc(C)c(C(=O)NCCNc3ccc(F)cc3)n2c1 | 1.53 µM (≈ 0.499 µg/mL) |  |  |
| Cc1ccc2nc(C)c(C(=O)NCCNc3ccc(C(F)(F)F)cc3)n2c1 | 42.5 µM (≈ 16 µg/mL) |  |  |
| NNC(=O)c1ccncc1 [ISONIAZID] | 0.36 µM (≈ 0.0494 µg/mL) |  |  |
| Cc1ccc2nc(C)c(C(=O)NCCNc3cccc(C(F)(F)F)c3)n2c1 | 5.31 µM (≈ 2 µg/mL) |  |  |

| SMILES | MIC90 [1] | selectivity ratio [2] | CC50 at 72 h [3] |
| --- | --- | --- | --- |
| Cc1ccc2nc(C)c(C(=O)NCCCNc3ccc([N+](=O)[O-])cc3)n2c1 | > 87 µM |  |  |
| Cc1ccc2nc(C)c(C(=O)NCCCNc3ccc(F)cc3)n2c1 | 1.47 µM (≈ 0.5 µg/mL) |  |  |
| Cc1ccc2nc(C)c(C(=O)NCCOc3ccc(Br)cc3)n2c1 | 0.038 µM (≈ 0.0148 µg/mL) |  |  |
| Cc1ccc2nc(C)c(C(=O)N3CCN(c4ccc(F)cc4F)CC3)n2c1 | > 86 µM |  |  |
| Cc1ccc2nc(C)c(C(=O)NCCCNc3ccc(C(C)(C)C)cc3)n2c1 | 1.32 µM (≈ 0.5 µg/mL) |  |  |
| Cc1ccc2nc(C)c(C(=O)NCCNc3ccc([N+](=O)[O-])cc3)n2c1 | > 90 µM |  |  |
| COc1ccc(NCCNC(=O)c2c(C)nc3cc(C)ccn23)cc1 | 47.3 µM (≈ 16 µg/mL) |  |  |
| Cc1ccc2nc(C)c(C(=O)NCCNc3ccc(Cl)c(F)c3)n2c1 | 1.39 µM (≈ 0.502 µg/mL) |  |  |
| Cc1ccc2nc(C)c(C(=O)NCCCNc3ccccc3)n2c1 | 6.21 µM (≈ 2 µg/mL) |  |  |
| Cc1ccc2nc(C)c(C(=O)NCCCOc3ccc(Br)cc3)n2c1 | 0.62 µM (≈ 0.249 µg/mL) |  |  |
| Cc1ccc2nc(C)c(C(=O)NCCNc3ccc(C)c(C)c3)n2c1 | 0.18 µM (≈ 0.0606 µg/mL) |  |  |
| CO[C@H]1/C=C/O[C@@]2(C)Oc3c(C)c(O)c4c(O)c(c(/C=N/N5CCN(C)CC5)c(O)c4c3C2=O)NC(=O)/C(C)=C\C=C\[C@H](C)[C@H](O)[C@@H](C)[C@@H](O)[C@@H](C)[C@H](OC(C)=O)[C@@H]1C [RIFAMPIN] | 0.071 µM (≈ 0.0584 µg/mL) |  |  |
| Cc1ccc2nc(C)c(C(=O)NCCN3CCN(c4ccccc4)CC3)n2c1 | 0.66 µM (≈ 0.249 µg/mL) |  |  |
| Cc1ccc2nc(C)c(C(=O)NCCNc3ccc(Br)cc3)n2c1 | 0.64 µM (≈ 0.248 µg/mL) |  |  |
| Cc1ccc2nc(C)c(C(=O)N3CCN(c4ccccc4)CC3)n2c1 | 95.4 µM (≈ 31.9 µg/mL) |  |  |
| Cc1ccc2nc(C)c(C(=O)NCCNCc3ccccc3)n2c1 | 49.6 µM (≈ 16 µg/mL) |  |  |
| COc1ccc(N2CCN(C(=O)c3c(C)nc4ccc(C)cn34)CC2)cc1 | > 87 µM |  |  |
| Cc1ccn2c(C(=O)NCCCNc3ccc(C(C)(C)C)cc3)c(C)nc2c1 | 10.6 µM (≈ 4 µg/mL) |  |  |
| Cc1ccc2nc(C)c(C(=O)N3CCN(c4ccncc4)CC3)n2c1 | 95 µM (≈ 31.9 µg/mL) |  |  |
| Cc1ccc2nc(C)c(C(=O)N3CCN(c4ccccc4F)CC3)n2c1 | > 90 µM |  |  |
